{"source": "ChEMBL document CHEMBL1821656", "about": "“Design, synthesis, and evaluation of inhibitors of Norwalk virus 3C protease” (Bioorg Med Chem Lett, 2011)", "key": {"[1]": {"test": "(§1) Inhibition of recombinant Norwalk virus 3C protease using Edans-EPDFHLQGPEDLAK-Dabcyl as substrate preincubated for 30 mins measured for 30 mins by spectrofluorometry", "procedure,_shortened": "(§2)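 Enzyme (final 2.5 μM) was held at 30 °C in pH 8.0 sodium phosphate (50 mM) containing 120 mM NaCl and 6 mM DTT. The fluorescence increase was monitored 30 min at 360/460 nm excitation/emission.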"}, "Norwalk virus [2]": {"system": "Norwalk virus", "test": "Inhibition of recombinant Norwalk virus 3C protease using Edans-EPDFHLQGPEDLAK-Dabcyl as substrate at [compound]/[substrate] ratio of 25 preincubated for 30 mins measured for 30 mins by spectrofluorometry", "set-up": "concentration or dose not given beside the values"}, "Norwalk virus [3]": {"system": "Norwalk virus", "test": "as §1", "procedure,_shortened": "as §2"}, "[4]": {"test": "Cytotoxicity against human HG23 cells after 48 hrs", "format": "cell-based", "conditions": "read-out: TD50", "procedure,_shortened": "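HG23 cells carrying the Norwalk replicon were used 1 day after plating at 80-90% confluence. They were exposed for 48 hr to compound at 0 (DMSO mock) to 320 μM. Viability was measured with a commercial cytotoxicity kit, and the median toxic dose (TD50) was calculated.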"}, "[5]": {"test": "Cytotoxicity against mouse […] cells after 12 to 24 hrs relative to ribavirin", "format": "cell-based", "conditions": "read-out: TD50 (the source's name)"}, "Norwalk virus [6]": {"system": "Norwalk virus", "test": "Antiviral activity against Norwalk virus in NV replicon-harboring HG23 cells assessed as inhibition of viral replication after 24 hrs by analyzing NV genome level using qRT-PCR", "format": "functional", "conditions": "HG23, 24 h, read-out: ED50 (the source's name)", "procedure,_shortened": "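HG23 cells (stably harbouring NV replicon), 1 day old and 80–90% confluent, treated with compound at 0 (DMSO mock) to 320 μM. NV genome levels quantified by qRT-PCR after 24 h of treatment.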"}}, "data": [{"smiles": "CC(C)C[C@H](NC(=O)N1CCOCC1)C(=O)N[C@H](C=O)CC1CCNC1=O", "note": "(stereo partly specified)", "values": [{"measurement": "IC50", "setting": "[1]", "result": 7.2, "unit": "µM"}]}, {"smiles": "CC(C)C[C@H](NC(=O)OCc1ccccc1)C(=O)N[C@H](CO)CC1CCNC1=O", "note": "(stereo partly specified)", "values": [{"measurement": "inhibition", "setting": "Norwalk virus [2]", "result": "< 25", "unit": "%"}]}, {"smiles": "CCCC[C@H](NC(=O)CNC(=O)OCc1ccccc1)C(=O)N[C@H](CO)CC1CCNC1=O", "note": "(stereo partly specified)", "values": [{"measurement": "inhibition", "setting": "Norwalk virus [2]", "result": "< 25", "unit": "%"}]}, {"smiles": "CCCC[C@H](NC(=O)CNC(=O)OCc1ccccc1)C(=O)N[C@H](C=O)CC1CCNC1=O", "note": "(stereo partly specified)", "values": [{"measurement": "IC50", "setting": "[1]", "result": 0.87, "unit": "µM"}]}, {"smiles": "CC(C)C[C@H](NC(=O)OCc1ccccc1)C(=O)N[C@H](C=O)CC1CCNC1=O", "note": "(stereo partly specified)", "values": [{"measurement": "IC50", "setting": "[1]", "result": 1.82, "unit": "µM"}, {"measurement": "inhibition", "setting": "Norwalk virus [3]", "result": "Dose-dependent effect"}, {"measurement": "CC50 at 48 h", "setting": "[4]", "result": "> 320", "unit": "µM"}, {"measurement": "CC50", "setting": "[5]", "result": "> 320", "unit": "µM"}]}, {"smiles": "CC(C)C[C@H](NC(=O)CNC(=O)OCc1ccccc1)C(=O)N[C@H](CO)CC1CCNC1=O", "note": "(stereo partly specified)", "values": [{"measurement": "inhibition", "setting": "Norwalk virus [2]", "result": "< 25", "unit": "%"}]}, {"smiles": "CC(C)C[C@H](NC(=O)OCc1ccccc1)C(=O)N[C@@H](CC1CCNC1=O)C(=O)C(=O)NC(C)C", "note": "(stereo partly specified)", "values": [{"measurement": "inhibition", "setting": "Norwalk virus [2]", "result": "< 25", "unit": "%"}]}, {"smiles": "O=C[C@H](CC1CCNC1=O)NC(=O)[C@H](Cc1ccccc1)NC(=O)N1CCOCC1", "note": "(stereo partly specified)", "values": [{"measurement": "inhibition", "setting": "Norwalk virus [2]", "result": "< 25", "unit": "%"}]}, {"smiles": "CC[C@@H](C)[C@H](NC(=O)CNC(=O)OCc1ccccc1)C(=O)N[C@H](C=O)CC1CCNC1=O", "note": "(stereo partly specified)", "values": [{"measurement": "IC50", "setting": "[1]", "result": 7.5, "unit": "µM"}]}, {"smiles": "CC(C)C[C@H](NC(=O)CNC(=O)OCc1ccccc1)C(=O)N[C@H](C=O)CC1CCNC1=O", "note": "(stereo partly specified)", "values": [{"measurement": "IC50", "setting": "[1]", "result": 1.45, "unit": "µM"}, {"measurement": "EC50", "setting": "Norwalk virus [6]", "result": 7.8, "unit": "µM"}, {"measurement": "CC50 at 48 h", "setting": "[4]", "result": "> 320", "unit": "µM"}, {"measurement": "CC50", "setting": "[5]", "result": "> 320", "unit": "µM"}]}]}
